Laboratory results reported in ChEMBL document CHEMBL1147912, “1-(1,3-Benzodioxol-5-ylmethyl)-3-[4-(1H-imidazol-1-yl)phenoxy]-piperidine analogs as potent and selective inhibitors of nitric oxide formation” (Bioorg Med Chem Lett, 2007).

Assays:
A 172 = test: Inhibition of nitric oxide formation in human A172 cells; type: functional, cell-based
Method in brief: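 Human A172 cells were stimulated with cytokines to induce NO formation, with compound present. Nitrite/NO produced was read with Griess reagent and IC50 determined.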

[1] = molecular target: Nitric oxide synthase, inducible (Homo sapiens, UniProt P35228); test: Inhibition of tetracycline-induced iNOS expressed in SF9 cells
Chain of Nitric oxide synthase, inducible (P35228 whole entry): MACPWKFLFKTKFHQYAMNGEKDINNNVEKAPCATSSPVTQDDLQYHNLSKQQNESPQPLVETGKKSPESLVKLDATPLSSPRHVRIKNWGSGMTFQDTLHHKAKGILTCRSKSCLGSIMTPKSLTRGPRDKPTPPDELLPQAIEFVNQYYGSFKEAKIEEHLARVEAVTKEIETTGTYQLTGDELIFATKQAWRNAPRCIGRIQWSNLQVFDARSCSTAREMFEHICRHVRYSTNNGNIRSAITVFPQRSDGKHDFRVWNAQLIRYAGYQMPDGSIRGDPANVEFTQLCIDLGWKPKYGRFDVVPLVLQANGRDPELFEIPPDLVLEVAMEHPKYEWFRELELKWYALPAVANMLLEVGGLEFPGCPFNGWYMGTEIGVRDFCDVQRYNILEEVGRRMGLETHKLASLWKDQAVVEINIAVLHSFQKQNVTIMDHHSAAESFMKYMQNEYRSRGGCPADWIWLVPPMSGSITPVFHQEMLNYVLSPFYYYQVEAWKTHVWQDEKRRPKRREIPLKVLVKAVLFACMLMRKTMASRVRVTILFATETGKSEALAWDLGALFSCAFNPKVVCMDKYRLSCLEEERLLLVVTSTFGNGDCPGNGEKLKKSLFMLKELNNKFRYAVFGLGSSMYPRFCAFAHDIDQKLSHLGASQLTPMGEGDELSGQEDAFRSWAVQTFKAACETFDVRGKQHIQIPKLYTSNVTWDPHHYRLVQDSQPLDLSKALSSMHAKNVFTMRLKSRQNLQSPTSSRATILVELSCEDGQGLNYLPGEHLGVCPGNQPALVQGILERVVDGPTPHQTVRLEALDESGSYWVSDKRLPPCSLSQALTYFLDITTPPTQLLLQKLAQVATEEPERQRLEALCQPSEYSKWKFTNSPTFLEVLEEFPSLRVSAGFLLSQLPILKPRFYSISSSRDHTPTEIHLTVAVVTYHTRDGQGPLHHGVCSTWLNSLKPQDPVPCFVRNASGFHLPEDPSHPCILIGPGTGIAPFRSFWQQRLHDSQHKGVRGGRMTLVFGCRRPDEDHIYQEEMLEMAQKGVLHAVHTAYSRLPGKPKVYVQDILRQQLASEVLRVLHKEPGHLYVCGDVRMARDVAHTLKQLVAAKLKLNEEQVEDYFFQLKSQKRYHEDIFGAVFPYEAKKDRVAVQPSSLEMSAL
Method in brief: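 SF9 cells transfected with iNOS in a tetracycline-inducible system, expression induced by tetracycline. NOS activity was measured as conversion of radiolabeled arginine to radiolabeled citrulline. IC50 was averaged over at least two separate experiments unless noted otherwise.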

[2] = Volume of distribution at steady state in rat at 2 mg/kg, iv; type: ADME, organism-based; parameters: dose 2 mg/kg, route intravenous; details: in vivo, read-out: Vss
Method in brief: (§1)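 Rat, intravenous dose of 2 mg/kg. Readouts were half-life, clearance, steady-state volume of distribution and AUC to infinity.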

[3] = Half life in rat at 2 mg/kg, iv; type: ADME, organism-based; parameters: dose 2 mg/kg, route intravenous; details: in vivo; method in brief: as §1
[4] = Cmax in rat at 10 mg/kg, po; type: ADME, organism-based; parameters: dose 10 mg/kg, route oral; details: in vivo
Method in brief: (§2)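 Rat, oral dose of 10 mg/kg. Readouts were Cmax, terminal half-life, AUC to infinity and oral bioavailability (%F).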

[5] = Metabolic stability in human liver microsomes after 3 hrs; type: ADME, Microsome; details: read-out: Stability
Method in brief: (§3)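 Compound incubated with rat, dog or human liver microsomes for 3 h. Stability was reported as percent parent remaining.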

[6] = AUC (infinity) in rat at 10 mg/kg, po; type: ADME, organism-based; parameters: time infinity, dose 10 mg/kg, route oral; details: plasma; method in brief: as §2
[7] = Metabolic stability in dog liver microsomes after 3 hrs; type: ADME, Canis lupus familiaris, Microsome; details: read-out: Stability; method in brief: as §3
Rattus norvegicus = test: AUC (infinity) in rat at 2 mg/kg, iv; type: ADME, organism-based, Plasma; parameters: time infinity, dose 2 mg/kg, route intravenous; details: in vivo; method in brief: as §1
[8] = Metabolic stability in rat liver microsomes after 3 hrs; type: ADME, Microsome; details: read-out: Stability; method in brief: as §3
[9] = Bioavailability in rat at 10 mg/kg, po; type: ADME, organism-based; details: in vivo; method in brief: as §2
[10] = Half life in rat at 10 mg/kg, po; type: ADME, organism-based; parameters: dose 10 mg/kg, route oral; details: in vivo; method in brief: as §2
[11] = Clearance in rat at 2 mg/kg, iv; type: ADME, organism-based; parameters: dose 2 mg/kg, route intravenous; details: in vivo; method in brief: as §1

SMILES	IC50 (A 172) [nM]	IC50 [1] [nM]	also measured
c1cn(-c2ccc(OCCN(Cc3ccc4c(c3)OCO4)Cc3ccc4c(c3)OCO4)cc2)cn1	1500		
O=C(CN(CCOc1ccc(-n2ccnc2)cc1)Cc1ccc2c(c1)OCO2)NCc1ccc2c(c1)OCO2	640		
c1cn(-c2ccc(OC3CCCN(Cc4ccc5c(c4)OCO5)C3)cc2)cn1 (stereo unspecified)	57	250	
c1cn(-c2ccc(NC3CCCN(Cc4ccc5c(c4)OCO5)C3)cc2)cn1 (stereo unspecified)	10	120	
c1cn(-c2ccc(OC3CCCN(Cc4ccc5c(c4)OCO5)C3)nn2)cn1 (stereo unspecified)	52	590	
CC1CCCCN1CCCNC(=O)CN(CCOc1ccc(-n2ccnc2)cc1)Cc1ccc2c(c1)OCO2 (stereo unspecified)	1600		
c1cn(-c2ccc(OC3CCCCN(Cc4ccc5c(c4)OCO5)C3)cc2)cn1 (stereo unspecified)	78		
O=C(CN(CCOc1ccc(-n2ccnc2)cc1)Cc1ccc2c(c1)OCO2)NCc1ccc(C(F)(F)F)cc1	1800		

Further lines, with some results ahead:

IC50 (A 172) [nM]	IC50 [1] [nM]	SMILES	also measured
240		c1cn(-c2ccc(OCCNCc3ccc4c(c3)OCO4)cc2)cn1	
> 10000		O=C(O)CN(CCOc1ccc(-n2ccnc2)cc1)Cc1ccc2c(c1)OCO2	
1700		c1cn(-c2ccc(O[C@@H]3CCCN(Cc4ccc5c(c4)OCO5)C3)cc2)cn1	
9	72	c1cn(-c2ccc(O[C@H]3CCCN(Cc4ccc5c(c4)OCO5)C3)cc2)cn1	Vd [2]: 21 L/kg; half-life [3]: 2.2 h; Cmax [4]: 800 ng/mL; remaining at 3 h [5]: 31%; AUC(0-inf) [6]: 2600 ng·h/mL; remaining at 3 h [7]: 89%; AUC (Rattus norvegicus): 280 ng·h/mL; remaining at 3 h [8]: 47%; bioavailability [9]: 100%; half-life [10]: 2.9 h; clearance [11]: 128 mL/min/kg
1600		c1cn(-c2ccc(O[C@H]3CCN(Cc4ccc5c(c4)OCO5)C3)cc2)cn1	
> 10000		c1cn(-c2ccc(OCC3CCCN(Cc4ccc5c(c4)OCO5)C3)cc2)cn1 (stereo unspecified)	
100	2200	c1cn(-c2ccc(OCC3CCCCN3Cc3ccc4c(c3)OCO4)cc2)cn1 (stereo unspecified)	
4200		c1cn(-c2ccc(OC3CCN(Cc4ccc5c(c4)OCO5)C3)cc2)cn1 (stereo unspecified)	
> 10000		c1cn(-c2ccc(O[C@@H]3CCN(Cc4ccc5c(c4)OCO5)C3)cc2)cn1	
250	1200	c1cn(-c2ccc(OC[C@H]3CCCN3Cc3ccc4c(c3)OCO4)cc2)cn1	
1200		CCOC(=O)CN(CCOc1ccc(-n2ccnc2)cc1)Cc1ccc2c(c1)OCO2	
